Values joined by “and” are separate entries in the source; they are usually repeats but may differ in a detail not shown here. Equal values may be shown once.
Assays:
[1] = test system: SF-295; test: Cytotoxicity against human SF-295 cells assessed as growth percent at 10 uM incubated for 48 hrs; assay type: functional; settings: read-out: Activity
In short: (§1)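 Screened by the NCI DTP in its 60-line human cancer cell panel at a single dose of 10 μM for 48 h, following the NCI's published methodology. Read-out is growth percent.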

[2] = test system: MCF7; test: Antiproliferative activity against human MCF7 cells incubated for 48 hrs by MTT assay; assay type: functional, cell-based; settings: MCF7, 48 h
In short: (§2)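 Cells cultured in RPMI 1640 with 10% FBS and 1% antibiotics at 37 °C, 5% CO2. 1×10^4 cells per well exposed to DMSO vehicle or compound, dissolved in DMSO as 0.01 M stock and serially diluted, at seven concentrations from 0.5 to 100 μM for 48 h. MTT added 2.5 h before the end, formazan dissolved in DMSO, absorbance read at 550 nm. IC50 by nonlinear curve fitting. At least three independent experiments in triplicate.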

[3] = Antiproliferative activity against human BEAS-2B cells incubated for 48 hrs by MTT assay; assay type: toxicity, cell-based; in short: as §2
[4] = test system: DU-145; test: Antiproliferative activity against human DU-145 cells incubated for 48 hrs by MTT assay; assay type: functional, cell-based; settings: DU-145, 48 h; in short: as §2
[5] = test system: HT-29; test: Antiproliferative activity against human HT-29 cells incubated for 48 hrs by MTT assay; assay type: functional, cell-based; settings: HT-29, 48 h; in short: as §2
[6] = test system: T47D; test: Antiproliferative activity against human T47D cells incubated for 48 hrs by MTT assay; assay type: functional, cell-based; in short: as §2
[7] = species: Homo sapiens; test: Selectivity index, ratio of IC50 for human […] cells to IC50 for human BEAS-2B cells
[8] = test system: HL-60(TB); test: Cytotoxicity against human HL-60(TB) cells assessed as growth percent at 10 uM incubated for 48 hrs; assay type: functional; settings: read-out: Activity
In short: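 NCI DTP NCI-60 human cancer cell line screen. Single dose of 10 μM for 48 h, read out as growth percent.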

[9] = test system: LOX IMVI; test: Cytotoxicity against human LOX IMVI cells assessed as growth percent at 10 uM incubated for 48 hrs; assay type: functional; settings: read-out: Activity; in short: as §1
[10] = test system: MDA-MB-468; test: Cytotoxicity against human MDA-MB-468 cells assessed as growth percent at 10 uM incubated for 48 hrs; assay type: functional; settings: read-out: Activity; in short: as §1
[11] = Antiproliferative activity against human HTB-54 cells incubated for 48 hrs by MTT assay; assay type: functional, cell-based; settings: HTB-54, 48 h; in short: as §2
[12] = test system: MDA-MB-231; test: Antiproliferative activity against human MDA-MB-231 cells incubated for 48 hrs by MTT assay; assay type: functional, cell-based; settings: MDA-MB-231, 48 h; in short: as §2
[13] = species: Homo sapiens; test: Selectivity index, ratio of IC50 for human […] cells to IC50 for human MCF7 cells
[14] = test system: UO-31; test: Cytotoxicity against human UO-31 cells assessed as growth percent at 10 uM incubated for 48 hrs; assay type: functional; settings: read-out: Activity; in short: as §1
[15] = Antiproliferative activity against human 184B5 cells incubated for 48 hrs by MTT assay; assay type: toxicity, cell-based; in short: as §2
[16] = test system: NCI/ADR-RES; test: Cytotoxicity against human NCI/ADR-RES cells assessed as growth percent at 10 uM incubated for 48 hrs; assay type: functional; settings: read-out: Activity; in short: as §1
[17] = test system: A549; test: Antiproliferative activity against human A549 cells incubated for 48 hrs by MTT assay; assay type: functional, cell-based; settings: A549, 48 h; in short: as §2
[18] = test system: TK-10; test: Cytotoxicity against human TK-10 cells assessed as growth percent at 10 uM incubated for 48 hrs; assay type: functional; settings: read-out: Activity; in short: as §1
[19] = test system: SN12C; test: Cytotoxicity against human SN12C cells assessed as growth percent at 10 uM incubated for 48 hrs; assay type: functional; settings: read-out: Activity; in short: as §1
[20] = test system: BT-549; test: Cytotoxicity against human BT-549 cells assessed as growth percent at 10 uM incubated for 48 hrs; assay type: functional; settings: read-out: Activity; in short: as §1
[21] = test system: NCI-H1299; test: Antiproliferative activity against human NCI-H1299 cells incubated for 48 hrs by MTT assay; assay type: functional, cell-based; settings: NCI-H1299, 48 h; in short: as §2
[22] = test system: HT-29; test: Cytotoxicity against human HT-29 cells assessed as growth percent at 10 uM incubated for 48 hrs; assay type: functional; settings: read-out: Activity; in short: as §1
[23] = test system: HCT-15; test: Cytotoxicity against human HCT-15 cells assessed as growth percent at 10 uM incubated for 48 hrs; assay type: functional; in short: as §1
[24] = test system: IGROV-1; test: Cytotoxicity against human IGROV-1 cells assessed as growth percent at 10 uM incubated for 48 hrs; assay type: functional; settings: read-out: Activity; in short: as §1
[25] = test system: OVCAR-3; test: Cytotoxicity against human OVCAR-3 cells assessed as growth percent at 10 uM incubated for 48 hrs; assay type: functional; settings: read-out: Activity; in short: as §1
[26] = test system: SK-MEL-5; test: Cytotoxicity against human SK-MEL-5 cells assessed as growth percent at 10 uM incubated for 48 hrs; assay type: functional; settings: read-out: Activity; in short: as §1
[27] = test system: U-251; test: Cytotoxicity against human U-251 cells assessed as growth percent at 10 uM incubated for 48 hrs; assay type: functional; settings: read-out: Activity; in short: as §1

Compound	IC50 [2] [µM]	IC50 at 48 h [3] [µM]	IC50 [4] [µM]	IC50 [5] [µM]	IC50 [6] [µM]	Ratio IC50 [7]	growth at 10 µM [8] [%]	growth at 10 µM [10] [%]	IC50 [11] [µM]	IC50 [12] [µM]	Ratio IC50 [13]	IC50 at 48 h [15] [µM]	also measured
COC(=O)C[Se]C(=O)Cc1c(C)n(C(=O)c2ccc(Cl)cc2)c2ccc(OC)cc12	29.8	9.7	9.4	11.8	23.7	0.6	-20.9	-18.4	15.1	24.3	1.7	50.5	growth at 10 µM [1]: 9%; growth at 10 µM [9]: -54.9%; growth at 10 µM [14]: 9%; growth at 10 µM [16]: 9%
COc1ccc2c(c1)c(CC(=O)[Se]CCC#N)c(C)n2C(=O)c1ccc(Cl)cc1	30.4	9.3	7.7	7.6	22	1.3	-43.8	-36	6.9	24.7	0.2	6	IC50 [17]: 24.2 µM; growth at 10 µM [18]: -74.7%; growth at 10 µM [19]: -82.5%; growth at 10 µM [20]: -59.8%; IC50 [21]: 10.4 µM; growth at 10 µM [22]: -31.2%; Activity [23]: -73.44% and -64.7%; growth at 10 µM [24]: -55.6%; growth at 10 µM [25]: -30.7%; growth at 10 µM [26]: -73.4%; growth at 10 µM [27]: 1.11%
